A short description of assay [1]: Her2 expression decrease, cell viability multiplex – SKBR3 breast tumor cells, AlphaScreen, ATP viability, primary screen (AID 461;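 active = Her2 level under about 52% in both replicate screens, with viability over 70% of control, limit read from the data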;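 as to Her2 level: lower value means less Her2 protein in the cells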;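 as to viability: percent of carrier control wells set as 100% viability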). Particulars: SKBR3 Her2 protein level, 18-24 h, measured here: SKBR3 viability, ATP luminescence, at 10 µM.
Assay [2] has as its target Receptor tyrosine-protein kinase erbB-2 (Homo sapiens) (UniProt P04626). The assay is described as above. Particulars: 18-24 h, at 10 µM, stronger effect = lower value.
The nature of assay [3]: reduced viability of SK-BR-3 breast cancer cells – cell-based, 24 h, human, pilot screen (AID 572;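 active = viability at or below 10% of carrier control in both of two separate runs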;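 also: compound exposure lasted between 18 and 24 h rather than exactly 24 h; 100% = carrier-treated control wells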). Conditions: SK-BR-3 viability, CellTiter-Glo luminescence, at 10 µM, stronger effect = lower value.
Assay [4] can be described thus: HUVEC growth inhibition – cell-based, human, primary screen (AID 575;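 active = viability at or below 30% in both replicate assays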;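 also: 100% = median of untreated cell wells with 0.1% DMSO on each plate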). Conditions: HUVEC proliferation, CellTiter-Glo luminescence, 72 h; at 10 µM; stronger effect = lower value. The method, boiled down: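 system = HUVEC primary cells | amount = 1250 cells/well | buffer or medium = supplemented EBM, 2% fetal bovine serum | dosing = single-point 10 µM, DMSO 0.1% final | times = 72 h compound incubation | detection = CTG luminescence | read-out = % viability relative to median vehicle-well signal on each plate | control set = vehicle and MePR control wells | format = collagen-coated 384-well format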

Assay [5] is described as follows: H69AR cell proliferation blockers – human, duplicate replicates, primary screen (AID 580;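 active = viability at or under a set limit in both replicates, limit being median viability minus 3 SD, cut at about 48% in these data, passing the limit was not always enough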;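 also: 100% = mean luminescence of untreated wells and 0% = no signal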). Particulars: H69AR lung tumor cells viability, ATP luminescence, 72 h; at 10 µM; stronger effect = lower value.
Assay [6] in a line: MRP1 drug-resistance reversers in H69AR cells – cell-based, doxorubicin co-treatment, pilot screen (AID 601;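 active = viability loss from added drug above about 55%, and viability with drug at most 40%, in both replicates, limit read from the data, passing the limit was not always enough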). Conditions: CellTiter-Glo, 72 h, at 10 µM; for differential viability (reversal): stronger effect = higher value.
Assay [7] is described as follows: yeast transport mutant growth inhibition pilot in 384-well plates, post-Golgi transport modulator project (AID 636; in the data active = inhibition above about 31%). Conditions: absorbance 615 nm, about 18 h, stronger effect = higher value.
Assay [8] is described as follows: growth suppression of yeast trafficking mutant, preliminary HTS, modulators of trafficking downstream of Golgi apparatus project, 1536-format plate, OD 615 nm (AID 637). Particulars: yeast transport mutant growth, absorbance 615 nm, 18 h; stronger effect = higher value.
The mark [9] stands for this setting: H69AR cells + 2 uM doxorubicin, measured here: viability with 2 uM doxorubicin, stronger effect = lower value.
Where [10] appears, read: H69AR cells, compound alone cytotoxicity.

Activity calls are given as the source filed them. Rule as the data show it, unless noted: active = inhibition above about 30%; inactive = the rest.

Receptor tyrosine-protein kinase erbB-2 (Homo sapiens), sequence (P04626 whole entry, looked up): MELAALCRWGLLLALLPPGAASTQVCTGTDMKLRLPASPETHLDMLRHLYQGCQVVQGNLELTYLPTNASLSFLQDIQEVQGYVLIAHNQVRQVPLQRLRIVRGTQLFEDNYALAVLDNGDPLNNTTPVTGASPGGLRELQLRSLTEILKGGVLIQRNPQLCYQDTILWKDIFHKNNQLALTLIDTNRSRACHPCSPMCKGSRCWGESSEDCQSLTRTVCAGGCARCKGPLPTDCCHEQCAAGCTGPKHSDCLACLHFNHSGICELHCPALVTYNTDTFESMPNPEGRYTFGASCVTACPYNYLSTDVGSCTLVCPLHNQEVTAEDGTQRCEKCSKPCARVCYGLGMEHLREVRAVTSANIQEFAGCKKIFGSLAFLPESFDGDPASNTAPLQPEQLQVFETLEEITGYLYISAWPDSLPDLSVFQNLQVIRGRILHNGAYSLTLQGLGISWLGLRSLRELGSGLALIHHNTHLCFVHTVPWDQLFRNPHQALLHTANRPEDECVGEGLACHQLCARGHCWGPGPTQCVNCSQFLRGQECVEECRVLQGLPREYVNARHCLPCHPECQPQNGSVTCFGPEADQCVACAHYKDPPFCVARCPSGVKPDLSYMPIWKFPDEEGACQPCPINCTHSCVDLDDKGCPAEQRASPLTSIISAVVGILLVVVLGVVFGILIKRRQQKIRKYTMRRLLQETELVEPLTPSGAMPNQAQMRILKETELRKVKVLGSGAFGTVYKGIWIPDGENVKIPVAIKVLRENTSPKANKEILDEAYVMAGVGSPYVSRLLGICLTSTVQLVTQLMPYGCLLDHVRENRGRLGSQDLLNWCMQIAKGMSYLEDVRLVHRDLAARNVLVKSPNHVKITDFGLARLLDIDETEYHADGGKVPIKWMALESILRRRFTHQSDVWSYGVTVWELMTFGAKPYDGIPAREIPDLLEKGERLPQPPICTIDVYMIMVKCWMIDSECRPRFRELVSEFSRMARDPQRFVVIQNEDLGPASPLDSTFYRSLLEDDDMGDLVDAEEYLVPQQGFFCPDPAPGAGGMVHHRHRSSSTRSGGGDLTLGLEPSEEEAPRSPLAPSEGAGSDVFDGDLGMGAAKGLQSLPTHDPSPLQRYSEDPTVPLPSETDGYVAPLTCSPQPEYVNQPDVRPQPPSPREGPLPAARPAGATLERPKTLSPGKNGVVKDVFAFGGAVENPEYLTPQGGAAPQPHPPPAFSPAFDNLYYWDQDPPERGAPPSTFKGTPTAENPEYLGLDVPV

As to `Cc1cc(C)c2cc(CN(CC3CCCO3)C(=O)NC3CCCCC3)c(=O)[nH]c2c1` (stereo not given), the viability is 78.5% in assay [1]; 78.5% (inactive) in assay [3]; 92% (inactive) in assay [4]; 73.4% (inactive) in assay [5]; 75.8% in assay [6] (setting [9]); 73.4% in assay [6] (setting [10]). In addition, the Her2 level in assay [2] is 89.5% (inactive). In addition, in assay [6] (H69AR cells + 2 uM doxorubicin), the differential viability (reversal) was -2.42% (inactive). In addition, the inhibition was -0.13% (inactive) in assay [7] and 15.8% (inactive) in assay [8].

Consider `CCCCN(CCCNC(=O)C1CCN(S(=O)(=O)CC)CC1)c1ccccc1`, for which the viability in assay [1] is 87%; in assay [3] it was 87% (inactive); in assay [4], 97.3% (inactive); in assay [5] it was 96.6% (inactive); in assay [6] (setting [9]), 98.2%; in assay [6] (setting [10]), 96.6%. Besides, in assay [2], the Her2 level is 89.5% (inactive). Besides, the differential viability (reversal) in assay [6] (H69AR cells + 2 uM doxorubicin) was -1.6% (inactive). The inhibition is -2.89% (inactive) in assay [7] and -6.83% (inactive) in assay [8].

Take `Cc1nc2sc3c(c2c(=O)o1)CCC3`: the viability was 110% in assay [1]; 110% (inactive) in assay [3]; 84.3% (inactive) in assay [4]; 88.1% (inactive) in assay [5]; 102% in assay [6] (setting [9]); 88.1% in assay [6] (setting [10]). Further, the Her2 level in assay [2] was 80.5% (inactive). For the same molecule, in assay [6] (H69AR cells + 2 uM doxorubicin), the differential viability (reversal) was -14.3% (inactive). The inhibition in assay [7] is -3.42% (inactive); in assay [8], 6.89% (inactive).

Consider `CCOC(=O)CSc1nnc(CNC(=O)c2cccs2)n1-c1cc(OC)ccc1OC`, for which the viability was 96.5% in assay [1]; 96.5% (inactive) in assay [3]; 113% (inactive) in assay [4]; 99.3% (inactive) in assay [5]; 88.3% in assay [6] (setting [9]); 99.3% in assay [6] (setting [10]). For the same molecule, the Her2 level in assay [2] is 94% (inactive). Also, in assay [6] (H69AR cells + 2 uM doxorubicin), the differential viability (reversal) is 11.1% (inactive). The inhibition in assay [7] is -6.32% (inactive); in assay [8], -0.55% (inactive).

Consider `CC(C)(C)OC(=O)N1CCOCCOCCN(C(=O)OC(C)(C)C)CCOCCOCC1`, for which the viability in assay [1] is 97.5%; in assay [3], 97.5% (inactive); in assay [4], 83% (inactive); in assay [5] it was 93.4% (inactive); in assay [6] (setting [9]) it was 96.4%; in assay [6] (setting [10]) it was 93.4%. Moreover, the Her2 level in assay [2] was 112% (inactive). In assay [6] (H69AR cells + 2 uM doxorubicin), the differential viability (reversal) is -2.94% (inactive). In addition, the inhibition is -3.16% (inactive) in assay [7] and 5.74% (inactive) in assay [8].

For the molecule `COc1cc(CN2CCSCC2)cc(OC)c1OC`, the viability in assay [1] is 89.5%; in assay [3], 89.5% (inactive); in assay [4] it was 88.8% (inactive); in assay [5], 109% (inactive); in assay [6] (setting [9]), 87.7%; in assay [6] (setting [10]), 109%. In assay [2], the Her2 level was 150% (inactive). Also, in assay [6] (H69AR cells + 2 uM doxorubicin), the differential viability (reversal) was 21% (inactive). Moreover, the inhibition is -0.65% (inactive) in assay [7] and -1.83% (inactive) in assay [8].

For the molecule `CCN1CCN(c2c(Cl)cccc2NC(=O)c2ccc3c(c2)OCCO3)CC1`, the viability is 80% in assay [1]; 80% (inactive) in assay [3]; 95.2% (inactive) in assay [4]; 81.7% (inactive) in assay [5]; 80.4% in assay [6] (setting [9]); 81.7% in assay [6] (setting [10]). Also, in assay [2], the Her2 level is 84.5% (inactive). Further, the differential viability (reversal) in assay [6] (H69AR cells + 2 uM doxorubicin) is 1.33% (inactive). For the same molecule, the inhibition in assay [7] is -5% (inactive); in assay [8], 3% (inactive).

On to `Cc1nnc(SCC(=O)Nc2ccc3c(c2)OCCO3)n1CC1CCCO1` (stereo not given), for which the viability in assay [1] is 102%; in assay [3] it was 102% (inactive); in assay [4], 91.8% (inactive); in assay [5], 94% (inactive); in assay [6] (setting [9]), 90.6%; in assay [6] (setting [10]), 94%. In addition, the Her2 level in assay [2] was 88.5% (inactive). In assay [6] (H69AR cells + 2 uM doxorubicin), the differential viability (reversal) was 3.46% (inactive). Also, the inhibition in assay [7] is -5.14% (inactive); in assay [8], -3.33% (inactive).

As for `CC(C)(C)c1ccc(-c2nnc(SCCC#N)n2C2CCCC2)cc1`, the viability in assay [1] is 73.5%; in assay [3], 73.5% (inactive); in assay [4], 65.7% (inactive); in assay [5], 78.8% (inactive); in assay [6] (setting [9]), 60.5%; in assay [6] (setting [10]), 78.8%. The Her2 level in assay [2] is 98.5% (inactive). Also, the differential viability (reversal) in assay [6] (H69AR cells + 2 uM doxorubicin) is 18.4% (inactive). Further, the inhibition in assay [7] was -4.32% (inactive); in assay [8], -4.1% (inactive).

In the case of `CCCCOc1ccccc1NC(=O)c1ccco1`, the viability in assay [1] was 87%; in assay [3], 87% (inactive); in assay [4], 76.6% (inactive); in assay [5], 62.9% (inactive); in assay [6] (setting [9]), 77.3%; in assay [6] (setting [10]), 62.9%. Further, in assay [2], the Her2 level is 93% (inactive). Besides, the differential viability (reversal) in assay [6] (H69AR cells + 2 uM doxorubicin) is -14.4% (inactive). The inhibition was -0.93% (inactive) in assay [7] and -0.16% (inactive) in assay [8].

In the case of `CCn1cc(C(=O)OCc2ccc(F)cc2)c(=O)c2ccc(C)nc21`, the viability is 104% in assay [1]; 104% (inactive) in assay [3]; 89.3% (inactive) in assay [4]; 79.3% (inactive) in assay [5]; 78.1% in assay [6] (setting [9]); 79.3% in assay [6] (setting [10]). Further, the Her2 level in assay [2] was 82% (inactive). Further, the differential viability (reversal) in assay [6] (H69AR cells + 2 uM doxorubicin) is 1.26% (inactive). The inhibition in assay [7] is -2.27% (inactive); in assay [8], 0.16% (inactive).

Take `CCOC(=O)c1sc2nc(SCC#N)n(CCCN3CCCC3=O)c(=O)c2c1C`: the viability in assay [1] is 80.5%; in assay [3], 80.5% (inactive); in assay [4] it was 68% (inactive); in assay [5] it was 75.8% (inactive); in assay [6] (setting [9]) it was 84%; in assay [6] (setting [10]), 75.8%. In addition, the Her2 level in assay [2] was 73% (inactive). The differential viability (reversal) in assay [6] (H69AR cells + 2 uM doxorubicin) was -8.2% (inactive). Moreover, the inhibition in assay [7] is -5% (inactive); in assay [8], -1.48% (inactive).

`CCCCn1c(CN2CCN(CCO)CC2)nc2ccccc21`: the viability was 84% in assay [1]; 84% (inactive) in assay [3]; 91.8% (inactive) in assay [4]; 96% (inactive) in assay [5]; 90.7% in assay [6] (setting [9]); 96% in assay [6] (setting [10]). For the same molecule, the Her2 level in assay [2] is 92% (inactive). Also, in assay [6] (H69AR cells + 2 uM doxorubicin), the differential viability (reversal) is 5.24% (inactive). The inhibition was -0.39% (inactive) in assay [7] and -6.55% (inactive) in assay [8].

Consider `COc1ccccc1CNS(=O)(=O)c1cccc(S(=O)(=O)N2CCOCC2)c1`, for which the viability in assay [1] was 91.5%; in assay [3], 91.5% (inactive); in assay [4], 81.6% (inactive); in assay [5], 91.7% (inactive); in assay [6] (setting [9]), 88.3%; in assay [6] (setting [10]), 91.7%. The Her2 level in assay [2] is 101% (inactive). Besides, in assay [6] (H69AR cells + 2 uM doxorubicin), the differential viability (reversal) is 3.38% (inactive). For the same molecule, the values for the inhibition in assay [7] and in assay [8] were -3.2% (inactive) and -1.48% (inactive), respectively.

These data come from PubChem BioAssay.
